The record followed here is ChEMBL document CHEMBL1150300, “Synthesis of 5-chloro-N-aryl-1H-indole-2-carboxamide derivatives as inhibitors of human liver glycogen phosphorylase a” (Bioorg Med Chem, 2008).

Structures are written as SMILES.

Assay [1] concerns the target T1, Glycogen phosphorylase, liver form (Homo sapiens, UniProt P06737).
T1 sequence (P06737 whole entry): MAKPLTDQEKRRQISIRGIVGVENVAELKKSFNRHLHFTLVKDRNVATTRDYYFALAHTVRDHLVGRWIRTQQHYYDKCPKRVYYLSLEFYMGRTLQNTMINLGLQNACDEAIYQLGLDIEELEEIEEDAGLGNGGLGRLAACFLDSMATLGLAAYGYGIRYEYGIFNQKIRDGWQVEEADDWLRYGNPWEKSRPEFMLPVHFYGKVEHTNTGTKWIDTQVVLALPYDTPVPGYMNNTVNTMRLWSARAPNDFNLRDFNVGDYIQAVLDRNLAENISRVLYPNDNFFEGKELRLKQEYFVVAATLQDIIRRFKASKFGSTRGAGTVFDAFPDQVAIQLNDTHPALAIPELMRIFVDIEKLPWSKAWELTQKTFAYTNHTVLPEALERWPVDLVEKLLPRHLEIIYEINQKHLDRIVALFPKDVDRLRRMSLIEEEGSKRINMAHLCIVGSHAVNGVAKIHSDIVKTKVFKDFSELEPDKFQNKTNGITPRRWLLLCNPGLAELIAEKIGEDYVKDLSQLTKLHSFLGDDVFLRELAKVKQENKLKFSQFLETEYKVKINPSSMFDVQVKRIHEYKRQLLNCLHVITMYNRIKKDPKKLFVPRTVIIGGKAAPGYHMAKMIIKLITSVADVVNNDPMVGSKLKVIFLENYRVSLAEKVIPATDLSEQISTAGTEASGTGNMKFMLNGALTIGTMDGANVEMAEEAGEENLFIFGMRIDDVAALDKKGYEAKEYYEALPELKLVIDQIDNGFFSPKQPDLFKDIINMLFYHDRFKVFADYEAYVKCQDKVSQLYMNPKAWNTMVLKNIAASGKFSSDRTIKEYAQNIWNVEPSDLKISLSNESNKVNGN
Description: Inhibition of human liver glycogen phosphorylase a.

The subject of assay [2] is Hepatocyte. Description: Inhibition of glucagon-induced glycogenolysis in Sprague-Dawley rat hepatocytes. It is filed as functional, cell-based. In short, it runs like this: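 Hepatocytes from fed male Sprague-Dawley rats (150–200 g), viability >85%, plated on collagen at 2.5 × 10⁵ cells/well. Washed cells incubated 30 min at 37 °C in glucose-free/calcium-free Hanks buffer with 0.1% DMSO and inhibitor at 0.1–10 µM, with or without 10 nM glucagon. Medium glucose read by glucose oxidase/peroxidase; IC50 by logistic regression.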

In assay [3] the test system is Mus musculus. Description: Hypoglycemic activity against C57BL/KsJ db/db mouse assessed as reduction of blood glucose at 50 mg/kg, po after 2 hrs relative to control. Details: scale not given: the % may be the effect or the level left. It is filed as functional. In a few lines:
(§1)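 Male C57BL/KsJ db/db mice, 6 weeks old, on commercial diet, grouped (n = 6) to uniform blood glucose and body weight; non-fasted pre-dose glucose measured next day. Single oral dose at 10 mL/kg; blood glucose measured at 2 h. Activity given as percentage decrease versus vehicle-treated controls, significance by unpaired t-test on mean glucose.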

For assay [4], the system named is Mus musculus. Description: Hypoglycemic activity against C57BL/KsJ db/db mouse assessed as reduction of blood glucose at 30 mg/kg, po after 2 hrs relative to control. It is filed as functional. Details: scale not given: the % may be the effect or the level left. In a few lines: as §1

As for `COc1cc(NC(=O)c2cc3cc(Cl)ccc3[nH]2)ccc1C(O)CO` (configuration not stated), 2500 nM corresponded to half-maximal inhibition in assay [1] (IC50).
Turning to `O=C(Nc1ccc(C(O)CO)c([N+](=O)[O-])c1)c1cc2cc(Cl)ccc2[nH]1` (configuration not stated), 2100 nM corresponded to half-maximal inhibition in assay [1] (IC50).
As to `CC(C)(O)C(O)c1ccc(NC(=O)c2cc3cc(Cl)ccc3[nH]2)cc1` (configuration not stated), in assay [1], the half-inhibitory concentration (IC50) – broadly, the concentration needed to halve the response being measured – is above 10000 nM.
The same measure, in the same setting: for `O=C(Nc1ccc(C(O)CO)c(-c2ccccc2)c1)c1cc2cc(Cl)ccc2[nH]1` (configuration not stated) the value was 7400 nM; for `O=C(Nc1ccc(C(O)CO)c(F)c1)c1cc2cc(Cl)ccc2[nH]1` (configuration not stated), 340 nM; for `O=C(Nc1ccc(C(CO)CO)cc1)c1cc2cc(Cl)ccc2[nH]1`, 5800 nM.
As to `Cc1cc(C(O)CO)ccc1NC(=O)c1cc2cc(Cl)ccc2[nH]1` (configuration not stated), in assay [1], the half-maximal inhibitory concentration (IC50) was 2600 nM.
`Nc1cc(NC(=O)c2cc3cc(Cl)ccc3[nH]2)ccc1C(O)CO` (configuration not stated) came in with a 50% inhibitory concentration (IC50) in assay [1] of 1700 nM.
On to `O=C(Nc1ccc(C(O)CO)cn1)c1cc2cc(Cl)ccc2[nH]1` (configuration not stated), for which the IC50 in assay [2] was 620 nM; in assay [1] it was 250 nM. Besides, the Activity in assay [3] is given as 26%; in assay [4], 13%.
The compound `O=C(Nc1ccc(C(O)CO)nc1)c1cc2cc(Cl)ccc2[nH]1` (configuration not stated) displayed an IC50 in assay [1] of 4400 nM.
Still for that read-out and setting: then `O=C(Nc1cnc(C(O)CO)cn1)c1cc2cc(Cl)ccc2[nH]1` (configuration not stated), with 440 nM.
In assay [1], `O=C(Nc1ncc(C(O)CO)s1)c1cc2cc(Cl)ccc2[nH]1` (configuration not stated) returned a concentration for half-maximal inhibition (IC50) of 3100 nM.
In assay [1], `O=C(Nc1ccc(CCCO)cc1)c1cc2cc(Cl)ccc2[nH]1` gave a half-inhibitory concentration (IC50) above 10000 nM.
`O=C(Nc1cccc(CCO)c1)c1cc2cc(Cl)ccc2[nH]1` registered a concentration for half-maximal inhibition (IC50) in assay [1] of 6200 nM.
For the compound `O=C(Nc1ccc(C(O)CO)cc1)c1cc2cc(Cl)ccc2[nH]1` (configuration not stated), the IC50 in assay [1] was found to be 900 nM.
With `O=C(Nc1ccc(CO)cc1)c1cc2cc(Cl)ccc2[nH]1`, the IC50 in assay [1] amounted to 1600 nM.
With `O=C(Nc1ccc(CCO)cc1)c1cc2cc(Cl)ccc2[nH]1`, 1200 nM corresponded to half-maximal inhibition in assay [1] (IC50).
In the case of `O=C(Nc1ccc(C(O)CO)cc1F)c1cc2cc(Cl)ccc2[nH]1` (configuration not stated), the concentration for half-maximal inhibition (IC50) in assay [1] was found to be 420 nM.
Same read-out and setting: then `COCC(O)c1ccc(NC(=O)c2cc3cc(Cl)ccc3[nH]2)cc1` (configuration not stated), with 3600 nM; and `O=C(Nc1ccc(C(O)CO)cc1Cl)c1cc2cc(Cl)ccc2[nH]1` (configuration not stated), with 1100 nM.
Compound `O=C(Nc1ccccc1CCO)c1cc2cc(Cl)ccc2[nH]1` showed an IC50 in assay [1] above 10000 nM.
The same measure, in the same setting: for `O=C(Nc1nc(C(O)CO)cs1)c1cc2cc(Cl)ccc2[nH]1` (configuration not stated) the value was above 10000 nM.
`O=C(N[C@@H](Cc1ccc(F)cc1)C(=O)N1CCC(O)CC1)c1cc2cc(Cl)ccc2[nH]1` registered a half-maximal inhibitory concentration (IC50) in assay [2] of 1700 nM. Also, the Activity in assay [3] turned out to be 20%.
